Furin inhibitor – inhibitors of human furin; purified furin, fluorogenic substrate cleavage; inhibition, % at 20 µM or 30 µM; hit rate 0.061% among 220,000; AID 463115; in the data active means inhibition above about 25%
Target sequence (P09958 108-714 limits assumed): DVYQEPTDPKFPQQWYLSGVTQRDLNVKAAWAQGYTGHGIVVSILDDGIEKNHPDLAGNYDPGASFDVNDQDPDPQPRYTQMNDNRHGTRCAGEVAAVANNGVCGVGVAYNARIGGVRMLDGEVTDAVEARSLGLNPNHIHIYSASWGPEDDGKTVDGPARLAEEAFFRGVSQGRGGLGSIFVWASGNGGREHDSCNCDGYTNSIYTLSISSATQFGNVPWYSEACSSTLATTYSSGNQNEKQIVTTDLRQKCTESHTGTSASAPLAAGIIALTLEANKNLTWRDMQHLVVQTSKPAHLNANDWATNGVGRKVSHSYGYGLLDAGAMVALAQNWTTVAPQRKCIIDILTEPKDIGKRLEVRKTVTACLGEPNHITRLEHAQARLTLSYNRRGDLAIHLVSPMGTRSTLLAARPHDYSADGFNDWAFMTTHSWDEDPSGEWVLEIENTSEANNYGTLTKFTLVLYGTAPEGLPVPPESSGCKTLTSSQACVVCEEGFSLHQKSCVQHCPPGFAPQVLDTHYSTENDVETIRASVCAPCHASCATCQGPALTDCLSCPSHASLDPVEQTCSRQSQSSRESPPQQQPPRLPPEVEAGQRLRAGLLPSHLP
Calb biofilm kill – mixtures killing C. albicans biofilm | AID 1242 | C. albicans biofilm persisters + clotrimazole, fluorescence viability; primary screen in compound mixtures of four per well | hit rate 0.02% among 120,000 | inhibition, % at 7.6 µM;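 active means inhibition above 30.3% in the primary screen of four-compound pools, then above 30% when the compound was retested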;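 further: compounds exposed to preformed 24 h biofilms for 48 h; 0% = untreated biofilm control and 100% = clotrimazole plus chlorhexidine kill blank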
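Test system: C. albicans CAF4-2 wild-type biofilms; buffer or medium: RPMI/MOPS medium, pH 7.0; schedule: 24 h biofilm formation, then 48 h compound exposure, 37 °C; detection: Alamar Blue fluorescence; measure: percent inhibition of biofilm viability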
Pf gamet viab – kills late stage P. falciparum gametocytes; P. falciparum stage V gametocytes, ATP luminescence, 24 h; inhibition, % at 10.9 µM; hit rate 0.065% among 150,000; AID 743093;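 active means inhibition above the mean plus 3 SD of compounds within the control limits, set per campaign, cut at about 38% in these data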;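 further: 0% = DMSO wells and 100% = medium only without gametocytes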
The depositor's hits bear a star; . = not tested or not shown. Most compounds without a hit are left out; they make up all but 0.11% or so of the library.

SMILES | Furin inhibitor | Calb biofilm kill | Pf gamet viab
COc1ccccc1NC(=O)c1cc(Cl)ccc1NC(=O)c1ccco1 | -1.7 | . | 10.9
CC(C(=O)Nc1ccccc1Oc1ccccc1)c1ccccc1 (stereo unspecified) | -9.3 | 14.4 | 60.2*
CC(C)OCCCNC(=O)C1CCN(S(=O)(=O)N2CCCC2)CC1 | -34.6 | 13.8 | -5.4
Cc1ccc(C(=O)OCC(=O)N(C)C2CCS(=O)(=O)C2)cc1[N+](=O)[O-] (stereo unspecified) | -32.6 | 12.2 | -28.9
CCC(C)Sc1nc2c(c(=O)[nH]c(=O)n2C)n1CC(O)COc1ccccc1C (stereo unspecified) | -16.5 | 3.3 | 39.1*
COC(=O)C[C@H]1c2cc(C(F)(F)F)ccc2S(=O)(=O)N1Cc1ccccc1OC | . | . | -6.8
Cc1ccc(Nc2nc(N)nc(CN3CCN(Cc4ccc5c(c4)OCO5)CC3)n2)cc1C | -17.5 | 32.7* | 2.8
Cc1ccccc1C(=O)Nc1nncs1 | -17.3 | . | .
CC1CCC(=O)N(CCC#N)CC1 (stereo unspecified) | . | . | 4.4
COc1ccc(S(=O)(=O)NCC2CCCO2)cc1Cl (stereo unspecified) | . | . | -9.0
CC(=NCc1ccco1)c1c(C)[nH]n(-c2nc3ccccc3s2)c1=O | -17.5 | . | .
COc1ccc(CCCC(=O)NCc2ccccc2)cc1C | -20.7 | 6.7 | -3.4
N#CC1=C(N)NC(SCc2ccc(Cl)cc2)=C(C#N)C12CCCCC2 | -11.3 | . | .
Cc1ccc(NC(=O)c2nc[nH]c2C(=O)N[C@@H](C)c2ccccc2)cc1 | -18.8 | 15.3 | 3.1
COCc1c(C(=O)OC)nnn1-c1ccc(C(F)(F)F)cc1[N+](=O)[O-] | -26.8 | 12.2 | 2.6
CCOC(=O)c1cc2c(ccc3ccccc32)oc1=O | -128.9 | 27.2 | 48.1*
CCCn1c(=S)[nH]c2cc(C(=O)N3CCc4ccccc4C3)ccc2c1=O | -9.1 | 27.2 | 47.3*
C/C(=N\Nc1nc(Cl)c(Cl)cc1Cl)c1ccc(S(=O)(=O)NCc2ccco2)cc1 | 4.6 | 17.8 | .
CCCCCCc1nc2ccccc2c(=O)n1NC(=O)c1c(O)c2cccc3c2n(c1=O)CC3 | -10.9 | . | .
O=C(O)CC(NC(=O)C1c2ccccc2Oc2ccccc21)c1ccc(Cl)cc1 (stereo unspecified) | -10.5 | 4.2 | 4.7
O=C(Nn1c(C2CCCCC2)nc2ccccc2c1=O)c1ccc([N+](=O)[O-])cc1 | -11.8 | 13.2 | 42.1*
O=C(O)c1cc2c(ccc3ccccc32)oc1=O | -94.1 | . | -0.3
NNC(=O)[C@@H]1C[C@@H]1c1ccccc1 | -21.0 | 19.9 | 5.8
Cc1nn2c3ccccc3nc2n(Cc2ccccc2)c1=O | 25.6* | . | .
COc1ccc(CS(=O)(=O)c2nc(C)cc(C)c2S(C)(=O)=O)cc1 | -21.7 | 20.1 | 10.6
SMILES | Furin inhibitor | Calb biofilm kill | Pf gamet viab
CC(=O)N1CCN(c2c(F)c(F)c(C(F)(F)F)c(F)c2F)CC1 | -15.9 | 62.0* | 7.4
COC(=O)COc1ccc(S(=O)(=O)NCC2CCCO2)cc1Cl (stereo unspecified) | 31.4* | . | .
O=C(O)COc1c(F)c(F)c(C(F)(F)F)c(F)c1F | . | . | -7.6
OC(CNCc1cccnc1)COc1ccc2ccccc2c1 (stereo unspecified) | . | . | 17.3
CCC(C)Sc1nc2c(c(=O)[nH]c(=O)n2C)n1CCc1ccccc1 (stereo unspecified) | 10.6 | . | 3.3
CC(C)CCNC(=O)c1onc(CSc2nc3ccccc3[nH]2)c1C(=O)NCCC(C)C | . | . | -42.2
CCOC(=O)N1CCC(N2C(=O)c3ccccc3C2Nc2ccc(S(=O)(=O)N(CC)CC)cc2)CC1 (stereo unspecified) | -16.7 | 13.9 | -16.4
CC(C)CCNC(=O)CCCCn1c(=O)[nH]c2ccsc2c1=O | -29.1 | 8.2 | -0.7
O=C(COc1ccc(Cl)cc1Cl)NC(=O)N1CCOCC1 | 35.6* | . | 10.1
CCN(CC)S(=O)(=O)c1ccc(Cl)c(NC(=O)COC(=O)c2ccc(O)cc2)c1 | -23.6 | 15.6 | -3.1
O=C(COC(=O)c1c2c(nc3ccccc13)CCCCC2)c1ccc(Cl)s1 | -4.4 | 9.7 | .
O=C(CN1CCCC1)Nc1ccccc1Sc1ccc(Cl)cc1 | -23.0 | 0.2 | -19.0
COc1cccc(-n2nnc3c(=O)n(Cc4ccc(Cl)cc4)cnc32)c1 | -20.3 | . | 1.5
CCOc1ccc(OCCOCCOc2ccccc2Cl)cc1 | -12.9 | 9.2 | -2.9
Cc1nc(NC(=O)c2cccnc2Cl)sc1C | . | . | 8.7
COc1cccc2sc(Nc3nc(-c4ccncc4)cs3)nc12 | -16.0 | -1.6 | 49.8*
S=C(NCCN1CCOCC1)NC1CCCCC1 | -16.7 | 27.4 | 11.0
Nc1c2c(nc3ccccc13)CCCC2 | 4.1 | 9.8 | .
CN(C)c1ccc(/C=C/c2ccc3ccccc3[n+]2C)cc1 | -1.4 | 34.5* | 23.4
CCOC(=O)c1c(/N=C/C2=C(O)CCCC2=O)sc(C)c1C | 28.0* | 14.9 | 8.9
N#CC1=C(N)NC(SCc2ccc(Br)cc2)=C(C#N)C12CCCCC2 | 30.6* | 12.7 | .
CC1CCCN(CC(O)CN)C1 (stereo unspecified) | -16.8 | 5.6 | 47.1*
N#Cc1c(N)n(-c2ccc(O)cc2)c2nc3ccccc3nc12 | -14.5 | 13.8 | 38.2*
COC(CNC(=O)c1cc(-c2ccncc2)nc2ccc(S(=O)(=O)N3CCOCC3)cc12)OC | -22.3 | 2.7 | 11.5
CN(C)c1ccc(/C=C/c2ccc3c4ccccc4ccc3[n+]2-c2ccccc2)cc1 | -18.1 | 17.9 | -14.0
SMILES | Furin inhibitor | Calb biofilm kill | Pf gamet viab
NNS(=O)(=O)c1ccc(N2CCCC2=O)c([N+](=O)[O-])c1 | -25.0 | 15.5 | 28.0
CC(=O)c1ccc(OCC(O)CN2CCCC(C)C2)cc1 (stereo unspecified) | -19.6 | . | .
COC(=O)c1cc(C(=O)Nc2ccc(S(N)(=O)=O)cc2)cc([N+](=O)[O-])c1 | -10.5 | 8.0 | -1.5
Cc1ccccc1-n1nc(C)c(N=O)c1N | -22.6 | 16.0 | 14.4
O=C(NC1CC1)C1=C[C@@H](c2c[nH]c3ccccc23)C[C@@H](OCCCCO)O1 | -32.6 | 11.5 | -9.3
COc1ccc(-c2cc(C(=O)NCc3cccnc3)no2)cc1OC | -4.5 | . | 9.2
O=C(COc1ccc(Cl)cc1Cl)N1CCCC1 | -19.7 | . | 22.7
CCCn1c(=S)[nH]c2cc(C(=O)N3CCN(c4ccccc4OC)CC3)ccc2c1=O | -25.4 | 10.3 | .
CCOC(=O)c1c(/N=C/C2C(=O)CCCC2=O)sc(C)c1C | 18.8 | 10.6 | -7.2
COC(=O)c1ccc(NC(C)=O)cc1O | -22.5 | 8.1 | .
Cc1cccc2c1NC1(CCCC1)CC2C (stereo unspecified) | -15.1 | 15.9 | 4.4
CCOc1ccc(-n2c(O)c(/C=N/NC(=O)C3COc4ccccc4O3)c3ccccc3c2=O)cc1 (stereo unspecified) | -10.0 | 7.7 | -6.0
Cc1ccc(S(=O)(=O)N2CCN(Cc3ccccc3)CC2)c(C)c1N(C)S(=O)(=O)c1ccccc1 | -6.3 | -4.1 | 41.8*
Clc1cccc(-c2nn3c(Cn4cnc5ccccc54)nnc3s2)c1 | 33.8* | . | .
COc1ccc2nc(NC(=O)c3cccc(-c4cc5ccccc5oc4=O)c3)sc2c1 | -18.0 | 15.4 | 49.0*
Cc1ccc(S(=O)(=O)NC(C)CCc2ccccc2)cc1C(N)=O (stereo unspecified) | . | . | -9.4
CC(=O)Nc1ccc(S(=O)(=O)Nc2ccccc2C(=O)N2CCCCCC2)cc1 | . | . | 15.0
CCOC(=O)c1cc(C)sc1/N=C/C1C(=O)CC(C)(C)CC1=O | 25.9* | 6.3 | 0.6
CCc1ccc(-c2cc(C(=O)Nn3cnnc3)c3ccccc3n2)cc1 | -17.0 | . | 38.5*
Cc1nnc(NC(=O)C2CCCO2)s1 (stereo unspecified) | -17.8 | . | .
CNc1nc(NCCOC23CC4CC(CC(C4)C2)C3)nc(OCC(F)(F)F)n1 | 29.3* | . | .
COc1nc(C)ccc1-c1noc(-c2ccccn2)n1 | 28.5* | . | .
Cn1c(=O)cc(Cl)[nH]c1=O | -23.6 | 13.9 | .
